Source: ChEMBL document CHEMBL4311948, “Exploring the Natural Piericidins as Anti-Renal Cell Carcinoma Agents Targeting Peroxiredoxin 1” (J Med Chem, 2019)
pIC50, pKd: −log10 of the molar value. Active and inactive are the calls of the source. No cut-off for these calls is given here.

Tests used:
ACHN [1] = test: Cytotoxicity against human ACHN cells assessed as reduction in cell viability measured after 72 hrs by CCK8 assay; type: functional, cell-based
How it was run: (§1)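 Cells were grown in 10% FBS medium: MEM for ACHN, RPMI1640 for OS-RC-2 and 786-O, DMEM for HK-2. They were seeded at 400–800 cells/well in 384-well plates and treated with a range of compound concentrations or solvent control, with sorafenib as positive control. After 72 h, CCK-8 absorbance was read at 450 nm in triplicate, and IC50 was taken from dose-response curves.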

786-0 = test: Cytotoxicity against human 786-O cells assessed as reduction in cell viability measured after 72 hrs by CCK8 assay; type: functional, cell-based; settings: 786-0, 72 h; how it was run: as §1
HK-2 = test: Cytotoxicity against human HK2 cells assessed as reduction in cell viability measured after 72 hrs by CCK8 assay; type: cell-based; settings: HK-2, 72 h; how it was run: as §1
ACHN [2] = test: Down regulation of SOD2 mRNA expression in human ACHN cells at 25 to 50 nM measured after 24 hrs by qRT-PCR analysis; type: functional, cell-based
ACHN [3] = test: Down regulation of ETS1 mRNA expression in human ACHN cells at 25 to 50 nM measured after 24 hrs by qRT-PCR analysis; type: functional, cell-based
ACHN [4] = test: Down regulation of HK2 mRNA expression in human ACHN cells at 25 to 50 nM measured after 24 hrs by qRT-PCR analysis; type: functional, cell-based
ACHN [5] = test: Down regulation of SLC2A1 mRNA expression in human ACHN cells at 25 to 50 nM measured after 24 hrs by qRT-PCR analysis; type: functional, cell-based
ACHN [6] = test: Down regulation of HIF1A mRNA expression in human ACHN cells at 25 to 50 nM measured after 24 hrs by qRT-PCR analysis; type: functional, cell-based
ACHN [7] = test: Antioxidant activity in human ACHN cells harboring shPRDX1 gene assessed as reduction in reactive oxygen species level at 25 to 50 nM measured after 24 hrs by Cell-rox reagent-based flow cytometry; type: functional
How it was run: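 ACHN cells grown 24 h in MEM + 10% FBS, reseeded at 2 × 10^4 cells/well and exposed to 0, 25 or 50 nM for 24 h. Harvested cells loaded with CellROX oxidative stress reagent 5 μM, 30 min at 37 °C in the dark, then read by flow cytometry. shPRDX1 line: stable knockdown selected with puromycin (1 μg/mL) before dosing. Mean ± SD.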

ACHN [8] = test: Induction of apoptosis in human ACHN cells assessed as viable cells at 50 nM measured after 24 hrs by Annexin V-FITC/propidium iodide staining based flow cytometry (reference value: 100%); type: functional; settings: read-out: Activity
ACHN [9] = test: Induction of apoptosis in human ACHN cells assessed as early apoptotic cells at 50 nM measured after 24 hrs by Annexin V-FITC/propidium iodide staining based flow cytometry (reference value: 0%); type: functional
ACHN [10] = test: Induction of apoptosis in human ACHN cells assessed as late apoptotic cells at 50 nM measured after 24 hrs by Annexin V-FITC/propidium iodide staining based flow cytometry (reference value: 0%); type: functional
ACHN [11] = test: Induction of apoptosis in human ACHN cells assessed as viable cells at 50 nM measured after 48 hrs by Annexin V-FITC/propidium iodide staining based flow cytometry (reference value: 99.9%); type: functional; settings: read-out: Activity
ACHN [12] = test: Induction of apoptosis in human ACHN cells assessed as early apoptotic cells at 50 nM measured after 48 hrs by Annexin V-FITC/propidium iodide staining based flow cytometry (reference value: 0%); type: functional
ACHN [13] = test: Induction of apoptosis in human ACHN cells assessed as necrotic cells at 50 nM measured after 48 hrs by Annexin V-FITC/propidium iodide staining based flow cytometry (reference value: 0%); type: functional
ACHN [14] = test: Selectivity ratio of IC50 for cytotoxicity against human ACHN cells harboring shPRDX1 gene to IC50 for Cytotoxicity against human ACHN cells; type: functional
ACHN [15] = test: Up regulation of nuclear PRDX1 expression in human ACHN cells at 25 to 50 nM measured after 24 hrs by immunoblot analysis; type: functional, cell-based
How it was run: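 ACHN cells treated 24 h with 25 or 50 nM, then nuclear and cytosolic extracts prepared. Lysis in RIPA buffer, BCA quantitation, 30–50 μg protein resolved on 10% or 12% gels. Blotted with anti-PRDX1 (1:1000) and β-actin (1:3000), band ratio PRDX1/β-actin reported as fold change. Mean ± SD.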

[16] = target: T1, Peroxiredoxin-1 (Homo sapiens) (UniProt Q06830); test: Induction of PRDX1 nuclear translocation in human ACHN cells at 25 to 50 nM measured after 24 hrs by DAPI staining-based microscopic analysis; type: cell-based
T1 sequence (whole entry): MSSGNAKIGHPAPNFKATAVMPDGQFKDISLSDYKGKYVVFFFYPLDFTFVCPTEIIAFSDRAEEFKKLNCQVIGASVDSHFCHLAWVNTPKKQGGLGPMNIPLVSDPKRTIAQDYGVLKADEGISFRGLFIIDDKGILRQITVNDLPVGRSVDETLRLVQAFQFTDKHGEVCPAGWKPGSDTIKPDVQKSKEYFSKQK
How it was run: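 ACHN cells exposed 24 h to 25 or 50 nM, fixed in 4% paraformaldehyde 10 min and permeabilised with 0.5% Triton X-100. Blocked with 10% FBS, 4 °C, 12 h. Stained with anti-PRDX1 overnight, FITC secondary 2 h RT, DAPI nuclear counterstain. Confocal imaging scored mean fluorescence intensity (n = 9).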

Peroxiredoxin-1 = target: T2, Peroxiredoxin-1 (Homo sapiens, UniProt Q06830); test: Binding affinity to full-length human PRDX1 by surface plasmon resonance analysis
T2 sequence (Q06830 whole entry): T1 sequence (whole entry)
How it was run: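 Full-length human PRDX1 immobilised on a CM5 chip (Biacore T100). Analyte concentration series diluted in 10 mM Hepes pH 7.4, injected over the protein surface and a protein-free reference surface in a single step.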

[17] = Toxicity in Balb/c nu/nu mouse xenografted with human ACHN cells assessed as decrease in body weight at 0.8 mg/kg, ip administered once daily for 21 days; type: organism-based; settings: in vivo, 504 h
How it was run: (§2)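 Male athymic Balb/c nu/nu mice, four weeks old, acclimatised 1 week. 10^7 ACHN cells in 0.2 mL PBS injected into the right flank. At about 150 mm3, mice randomised into PBS control or 0.8 mg/kg groups, dosed ip daily for three weeks. Tumours measured by caliper (volume = 0.5 × L × W²) with body weight recorded. Endpoint tumour weight, sections stained by H&E and TUNEL. Tissue lysed for immunoblot.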

Mus musculus [18] = test: Up regulation of PRDX1 expression in human ACHN cells xenografted Balb/c nu/nu mouse at 0.8 mg/kg, ip administered once daily for 21 days measured post-last dose by immunoblot analysis; type: functional, organism-based; how it was run: as §2
Mus musculus [19] = test: Up regulation of PRDX1 mRNA expression in human ACHN cells xenografted Balb/c nu/nu mouse at 0.8 mg/kg, ip administered once daily for 21 days measured post-last dose by qRT-PCR analysis; type: functional, organism-based
ACHN [20] = test: Antitumor activity against human ACHN cells xenografted in Balb/c nu/nu mouse assessed as tumor growth inhibition at 0.8 mg/kg, ip administered once daily for 21 days measured post-last dose by TUNEL staining-based assay; type: functional, organism-based; how it was run: as §2
ACHN [21] = test: Antitumor activity against human ACHN cells xenografted in Balb/c nu/nu mouse assessed as tumor growth inhibition at 0.8 mg/kg, ip administered once daily for 21 days measured post-last dose by H and E staining-based assay; type: functional, organism-based; how it was run: as §2

Which results are given for `C/C=C(\C)[C@H](O)[C@H](C)/C=C(C)/C=C/C/C(C)=C/Cc1nc(OC)c(OC)c(O)c1C` [PIERICIDIN A]?
pIC50 (ACHN [1]): 6.40; pIC50 (786-0): 4.52; pIC50 (HK-2): < 4.00; Activity (ACHN [2]): Active; Activity (ACHN [3]): Active; Activity (ACHN [4]): Active; Activity (ACHN [5]): Active; Activity (ACHN [6]): Active; Activity (ACHN [7]): Active; viability at 0.05 µM (ACHN [8]): 81.9%; Activity (ACHN [9]): 0.9%; Activity (ACHN [10]): 1.3%; viability at 0.05 µM (ACHN [11]): 15.9%; Activity (ACHN [12]): 1.1%; Activity (ACHN [13]): 75.6%; Ratio IC50 (ACHN [14]): 4; Activity (ACHN [15]): Active; Activity [16]: Active; pKd (Peroxiredoxin-1): 5.58; Activity [17]: Non-Toxic; Activity (Mus musculus [18]): Active; Activity (Mus musculus [19]): Active; TGI (ACHN [20]): Active; TGI (ACHN [21]): Active
